Calls of active or inactive are those of the source. The rule behind the calls is not given here.
How the values were obtained:
Staphylococcus aureus [1] = experiment: Antibacterial activity against methicillin-resistant Staphylococcus aureus MRSA 4591 after 24 hrs; format: functional, organism-based
K562 [2] = experiment: Cytostatic activity against paclitaxel-resistant human K562 cells after 72 hrs by MTT assay; format: functional, cell-based; settings: K562, 72 h
Summary of the method: (§1)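 IC50 is the concentration that cuts cell growth by 50%, read by quantitative metabolic MTT staining after a 3-day treatment. The resistant sublines were made by raising the concentration of the cytotoxic drug step by step. CEM-DNR-bulk (daunorubicin-selected) stably overexpresses mrp-1. K562-TAX (paclitaxel-selected) expresses only mdr-1. HCT116p53−/− carries null p53 alleles. BJ and MRC-5 are nonmalignant fibroblasts.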

[3] = Antiproliferative activity against human HeLaS3 cells after 72 hrs by XTT assay; format: functional, cell-based; settings: HeLa S3, 72 h
Summary of the method: (§2)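 Antiproliferative test on HL-60 promyelocytic leukemia and HeLa S3 cervical carcinoma cells growing in liquid suspension.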

Staphylococcus aureus [4] = experiment: Antibacterial activity against Staphylococcus aureus CCM 3953 after 24 hrs; format: functional, organism-based
[5] = Cytostatic activity against human CEM-DNR-bulk cells after 72 hrs by MTT assay; format: functional, cell-based; summary of the method: as §1
HCT-116 [6] = experiment: Cytostatic activity against p53-deficient human HCT116 cells after 72 hrs by MTT assay; format: functional, cell-based; settings: HCT-116, 72 h; summary of the method: as §1
[7] = test system: Staphylococcus haemolyticus; experiment: Antibacterial activity against methicillin-resistant Staphylococcus haemolyticus A/16568 after 24 hrs; format: functional, organism-based
HCT-116 [8] = experiment: Cytostatic activity against human HCT116 cells after 72 hrs by MTT assay; format: functional, cell-based; settings: HCT-116, 72 h; summary of the method: as §1
K562 [9] = experiment: Cytostatic activity against human K562 cells after 72 hrs by MTT assay; format: functional, cell-based; settings: K562, 72 h; summary of the method: as §1
Candida albicans = experiment: Antifungal activity against Candida albicans after 48 hrs; format: functional, organism-based
HepG2 = experiment: Antiproliferative activity against human HepG2 cells after 72 hrs by XTT assay; format: functional, cell-based; settings: HepG2, 72 h
CCRF-CEM [10] = experiment: Inhibition of RNA synthesis in human CCRF-CEM cells assessed as BrU-positive cells at IC50 after 24 hrs by propidium iodide staining-based flow cytometric analysis (reference value: 43.3%); format: functional; design: scale not given: the % may be the effect or the level left
CCRF-CEM [11] = experiment: Cell cycle arrest in human CCRF-CEM cells assessed as accumulation at sub-G1 phase at IC50 after 24 hrs by propidium iodide staining-based flow cytometric analysis (reference value: 9.6%); format: functional
Pseudomonas aeruginosa [12] = experiment: Antibacterial activity against multi-resistant Pseudomonas aeruginosa A/16575 after 24 hrs; format: functional, organism-based
Candida parapsilosis = experiment: Antifungal activity against Candida parapsilosis after 48 hrs; format: functional, organism-based
Enterococcus faecalis = experiment: Antibacterial activity against Enterococcus faecalis CCM 4224 after 24 hrs; format: functional, organism-based
[13] = Cytotoxicity against human HuH7 cells infected with Hepatitis C virus subtype 1b; format: cell-based, Huh-7
Escherichia coli [14] = experiment: Antibacterial activity against Escherichia coli CCM 3954 after 24 hrs; format: functional, organism-based
Pichia kudriavzevii = experiment: Antifungal activity against Candida crusei after 48 hrs; format: functional, organism-based
Pseudomonas aeruginosa [15] = experiment: Antibacterial activity against Pseudomonas aeruginosa CCM 3955 after 24 hrs; format: functional, organism-based
MRC5 = experiment: Cytostatic activity against human MRC5 cells after 72 hrs by MTT assay; format: ADME, cell-based; settings: MRC5, 72 h; summary of the method: as §1
[16] = Cytotoxicity against human HuH7 cells infected with Hepatitis C virus subtype 2a; format: cell-based, Huh-7
Escherichia coli [17] = experiment: Antibacterial activity against multi-resistant Escherichia coli C/16702 after 24 hrs; format: functional, organism-based
Hepatitis C virus [18] = experiment: Antiviral activity against Hepatitis C virus subtype 1b infected in human HuH7 cells; format: functional, organism-based, Hepacivirus hominis; settings: genotype 1b, Huh-7
BJ = experiment: Cytostatic activity against human BJ cells after 72 hrs by MTT assay; format: ADME, cell-based; summary of the method: as §1
CCRF-CEM [19] = experiment: Mitotic arrest in human CCRF-CEM cells assessed as pH3Ser10-positive cells at IC50 after 24 hrs by propidium iodide staining-based flow cytometric analysis (reference value: 1.4%); format: functional
A549 = experiment: Cytostatic activity against human A549 cells after 72 hrs by MTT assay; format: functional, cell-based; settings: A549, 72 h; summary of the method: as §1
HL-60 = experiment: Antiproliferative activity against human HL60 cells after 72 hrs by XTT assay; format: functional, cell-based; settings: HL-60, 72 h; summary of the method: as §2
Candida tropicalis = experiment: Antifungal activity against Candida tropicalis after 48 hrs; format: functional, organism-based
Hepatitis C virus [20] = experiment: Antiviral activity against Hepatitis C virus subtype 2a infected in human HuH7 cells; format: functional, organism-based, Hepacivirus hominis; settings: genotype 2a, Huh-7
CCRF-CEM [21] = experiment: Cytostatic activity against human CCRF-CEM cells after 72 hrs by MTT assay; format: functional, cell-based; summary of the method: as §1
CCRF-CEM [22] = experiment: Cell cycle arrest in human CCRF-CEM cells assessed as accumulation at G2/M phase at IC50 after 24 hrs by propidium iodide staining-based flow cytometric analysis (reference value: 14.2%); format: functional
CCRF-CEM [23] = experiment: Cell cycle arrest in human CCRF-CEM cells assessed as accumulation at G1 phase at IC50 after 24 hrs by propidium iodide staining-based flow cytometric analysis (reference value: 41%); format: functional

Compound	Activity (Staphylococcus aureus [1])	IC50 (K562 [2])	IC50 [3]	Activity (Staphylococcus aureus [4])	IC50 [5]	IC50 (HCT-116 [6])	Activity [7]	IC50 (HCT-116 [8])	IC50 (K562 [9])	Activity (Candida albicans)	IC50 (HepG2)	Activity (CCRF-CEM [10])	Activity (Pseudomonas aeruginosa [12])	Activity (Candida parapsilosis)	Activity (Enterococcus faecalis)	CC50 [13]	Activity (Escherichia coli [14])	Activity (Pichia kudriavzevii)	Activity (Pseudomonas aeruginosa [15])	IC50 (MRC5)	other results
COc1ncnc2c1c(-c1ccoc1)cn2[C@@H]1O[C@H](CO)[C@@H](O)[C@H]1O	inactive	2.82 µM	1.79 µM	inactive	> 20 µM	0.13 µM	inactive	0.11 µM	0.19 µM	inactive	0.29 µM	0.7%	inactive	inactive	inactive	> 44 µM	inactive	inactive	inactive	29.4 µM	Activity (CCRF-CEM [11]): 8.5%; CC50 [16]: > 44 µM; Activity (Escherichia coli [17]): inactive; EC50 (Hepatitis C virus [18]): 0.33 µM; IC50 (BJ): 28.8 µM; Activity (CCRF-CEM [19]): 1.6%; IC50 (A549): 1.16 µM; IC50 (HL-60): 0.15 µM; Activity (Candida tropicalis): inactive; EC50 (Hepatitis C virus [20]): 8.28 µM; IC50 (CCRF-CEM [21]): 0.11 µM
C#Cc1cn([C@@H]2O[C@H](CO)[C@@H](O)[C@H]2O)c2ncnc(N(C)C)c12	inactive	0.26 µM	0.81 µM	inactive	0.24 µM	0.29 µM	inactive	0.18 µM	0.11 µM	inactive	1.32 µM	8.6%	inactive	inactive	inactive	> 44 µM	inactive	inactive	inactive	36.1 µM	Activity (CCRF-CEM [11]): 8.9%; CC50 [16]: > 44 µM; Activity (Escherichia coli [17]): inactive; EC50 (Hepatitis C virus [18]): 0.07 µM; IC50 (BJ): 0.41 µM; Activity (CCRF-CEM [19]): 1.3%; IC50 (A549): 0.39 µM; IC50 (HL-60): 0.29 µM; Activity (Candida tropicalis): inactive; EC50 (Hepatitis C virus [20]): 0.1 µM; IC50 (CCRF-CEM [21]): 0.09 µM
COc1ncnc2c1c(-c1cccs1)cn2[C@@H]1O[C@H](CO)[C@@H](O)[C@H]1O	inactive	6.2 µM	1.76 µM	inactive	12.1 µM	0.44 µM	inactive	0.08 µM	0.07 µM	inactive	13.9 µM	0.1%	inactive	inactive	inactive	> 44 µM	inactive	inactive	inactive	43.2 µM	Activity (CCRF-CEM [22]): 9.8%; Activity (CCRF-CEM [11]): 7.5%; CC50 [16]: > 44 µM; Activity (Escherichia coli [17]): inactive; EC50 (Hepatitis C virus [18]): 1.08 µM; IC50 (BJ): 62.8 µM; Activity (CCRF-CEM [19]): 1.1%; IC50 (A549): 4.85 µM; IC50 (HL-60): 0.08 µM; Activity (Candida tropicalis): inactive; EC50 (Hepatitis C virus [20]): > 44 µM; IC50 (CCRF-CEM [21]): 0.09 µM
CN(C)c1ncnc2c1c(-c1ccco1)cn2[C@@H]1O[C@H](CO)[C@@H](O)[C@H]1O	inactive	1.28 µM	1.19 µM	inactive	3.14 µM	0.32 µM	inactive	0.25 µM	0.15 µM	inactive	> 15 µM	0.4%	inactive	inactive	inactive	> 44 µM	inactive	inactive	inactive	> 100 µM	Activity (CCRF-CEM [23]): 31%; CC50 [16]: > 44 µM; Activity (Escherichia coli [17]): inactive; EC50 (Hepatitis C virus [18]): 1.49 µM; IC50 (BJ): > 100 µM; Activity (CCRF-CEM [19]): 1.5%; IC50 (A549): 4.6 µM; IC50 (HL-60): 0.22 µM; Activity (Candida tropicalis): inactive; EC50 (Hepatitis C virus [20]): 1.35 µM; IC50 (CCRF-CEM [21]): 2.91 µM

— ChEMBL document CHEMBL3124843, “Synthesis, cytostatic, antimicrobial, and anti-HCV activity of 6-substituted 7-(het)aryl-7-deazapurine ribonucleosides” (J Med Chem, 2014)
